Measurements published in ChEMBL document CHEMBL1131103, “Synthesis and biological evaluation of 2-acyl analogues of paclitaxel (Taxol)” (J Med Chem, 1998).

How the values were obtained:
[1] = test system: ptx-10/22; assay: Relative resistance was measured against human paclitaxel-resistant cell lines; type: functional, cell-based; details: 1A9(PTX22)
[2] = test system: Panel ovarian (Carcinoma cell lines); assay: Cytotoxic activity was measured against human Ovarian carcinoma cell lines; type: functional, cell-based
In short: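 Ovarian carcinoma line 1A9, a subclone of A2780, grown as monolayers in 96-well plates for 96 h at 37 °C, 5% CO₂. Cell protein quantitated (Skehan method). IC₅₀ = concentration inhibiting the increase in cell protein by 50%.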

[3] = species: Bos taurus; assay: Polymerizing activity of microtubule protein against the twice cycled microtubule protein; type: functional
In short: (§1)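 Twice-cycled microtubule protein, stored in liquid nitrogen, at 1.0 mg/mL final in 0.1 M MES, 1 mM EGTA, 0.5 mM MgCl₂, pH 6.6, 37 °C, no GTP. Compound at 2.5, 5.0 and 10 µM. Absorbance read every 10 s and initial linear slopes taken. EC0.01 = interpolated concentration giving an initial slope of 0.01 A unit/min.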

[4] = test system: Panel colon (Carcinoma cell lines); assay: Cytotoxic activity was measured against human colon carcinoma cell lines; type: functional, cell-based
In short: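 HCT116 colon carcinoma monolayers in 96-well plates, 48 h at 37 °C under 5% CO₂. Cell protein measured. IC₅₀ = concentration giving 50% inhibition of the increase in cell protein.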

[5] = species: Bos taurus; assay: Polymerizing activity of tubulin in glutamate against bovine brain tubulin homogenate was measured at 0.4 M concentrations; type: functional
In short: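 Purified, electrophoretically homogeneous bovine brain tubulin assembled at room temperature without GTP or Mg²⁺ in 0.4 M monosodium glutamate (from 2 M stock, pH 6.6). Polymer pelleted by centrifugation. IC₅₀ = drug concentration lowering supernatant protein by 50% versus no-drug control. Up to 40 µM. At least three independent experiments, or at least two where IC₅₀ exceeded 40 µM.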

[6] = test system: Burkitts lymphoma cell; assay: Cytotoxic activity against was measured human Burkitt lymphoma cell lines.; type: functional, cell-based
In short: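 CA46 Burkitt lymphoma cells in 5.0-mL suspension culture, counted after 24 h at 37 °C under 5% CO₂. IC₅₀ = drug concentration halving the increase in cell number. Highest concentration 100 nM. At least two independent experiments.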

[7] = species: Bos taurus; assay: Polymerizing activity of tubulin in glutamate against bovine brain tubulin homogenate was measured at 0.8M concentrations; type: functional
In short: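 Bovine brain tubulin, purified to electrophoretic homogeneity, in 0.8 M monosodium glutamate (from 2 M stock, pH 6.6), room temperature, no GTP. Polymer removed by centrifugation. IC₅₀ = concentration reducing supernatant protein by 50% relative to drug-free control. Maximum 40 µM. At least three independent experiments, or at least two for IC₅₀ over 40 µM.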

[8] = species: Bos taurus; assay: Polymerizing activity of microtubule protein.; type: functional; in short: as §1

IC50 [5]	IC50 [7]	SMILES	relative resistance [1]	IC50 [2]	EC0.01 (relative to paclitaxel) [3]	IC50 [4]	IC50 [6]	EC0.01 (relative to paclitaxel) [8]
> 1.7 relative to paclitaxel	4.7 relative to paclitaxel	CC(=O)O[C@H]1C(=O)[C@@]2(C)[C@H]([C@H](OC(=O)c3cc(F)c(F)c(F)c3)[C@]3(O)C[C@H](OC(=O)[C@H](O)[C@@H](NC(=O)c4ccccc4)c4ccccc4)C(C)=C1C3(C)C)[C@]1(OC(C)=O)CO[C@@H]1C[C@@H]2O	0.62	3.2 relative to paclitaxel	1.8	3.4 relative to paclitaxel	1.3 relative to paclitaxel	–
> 1.7 relative to paclitaxel	4.7 relative to paclitaxel	COc1cc(OC)cc(C(=O)O[C@H]2[C@@H]3[C@]4(OC(C)=O)CO[C@@H]4C[C@H](O)[C@@]3(C)C(=O)[C@H](OC(C)=O)C3=C(C)[C@@H](OC(=O)[C@H](O)[C@@H](NC(=O)c4ccccc4)c4ccccc4)C[C@]2(O)C3(C)C)c1	0.57	3.3 relative to paclitaxel	2.6	5.4 relative to paclitaxel	1 relative to paclitaxel	–
> 1.7 relative to paclitaxel	3.1 relative to paclitaxel	CC(=O)O[C@H]1C(=O)[C@@]2(C)[C@H]([C@H](OC(=O)c3ccc(F)c(F)c3)[C@]3(O)C[C@H](OC(=O)[C@H](O)[C@@H](NC(=O)c4ccccc4)c4ccccc4)C(C)=C1C3(C)C)[C@]1(OC(C)=O)CO[C@@H]1C[C@@H]2O	0.57	3.4 relative to paclitaxel	2.2	2.7 relative to paclitaxel	0.33 relative to paclitaxel	–
1.4 relative to paclitaxel	1.2 relative to paclitaxel	CCOc1cccc(C(=O)O[C@H]2[C@@H]3[C@]4(OC(C)=O)CO[C@@H]4C[C@H](O)[C@@]3(C)C(=O)[C@H](OC(C)=O)C3=C(C)[C@@H](OC(=O)[C@H](O)[C@@H](NC(=O)c4ccccc4)c4ccccc4)C[C@]2(O)C3(C)C)c1	0.37	1.7 relative to paclitaxel	–	1.6 relative to paclitaxel	1 relative to paclitaxel	1.1
> 1.7 relative to paclitaxel	> 8.9 relative to paclitaxel	CC(=O)O[C@H]1C(=O)[C@@]2(C)[C@H]([C@H](OC(=O)c3cccc(OC(C)C)c3)[C@]3(O)C[C@H](OC(=O)[C@H](O)[C@@H](NC(=O)c4ccccc4)c4ccccc4)C(C)=C1C3(C)C)[C@]1(OC(C)=O)CO[C@@H]1C[C@@H]2O	0.29	15 relative to paclitaxel	> 140	17 relative to paclitaxel	1.3 relative to paclitaxel	–
> 1.7 relative to paclitaxel	1.2 relative to paclitaxel	COc1ccccc1C(=O)O[C@H]1[C@@H]2[C@]3(OC(C)=O)CO[C@@H]3C[C@H](O)[C@@]2(C)C(=O)[C@H](OC(C)=O)C2=C(C)[C@@H](OC(=O)[C@H](O)[C@@H](NC(=O)c3ccccc3)c3ccccc3)C[C@]1(O)C2(C)C	0.95	1.4 relative to paclitaxel	1.5	1.9 relative to paclitaxel	0.67 relative to paclitaxel	–
> 1.7 relative to paclitaxel	4 relative to paclitaxel	CC(=O)O[C@H]1C(=O)[C@@]2(C)[C@H]([C@H](OC(=O)c3cc(N=[N+]=[N-])cc(N=[N+]=[N-])c3)[C@]3(O)C[C@H](OC(=O)[C@H](O)[C@@H](NC(=O)c4ccccc4)c4ccccc4)C(C)=C1C3(C)C)[C@]1(OC(C)=O)CO[C@@H]1C[C@@H]2O	0.4	1.3 relative to paclitaxel	0.67	1.6 relative to paclitaxel	1 relative to paclitaxel	–

SMILES	IC50 [5]	IC50 [7]	relative resistance [1]	IC50 [2]	EC0.01 (relative to paclitaxel) [3]	IC50 [4]	IC50 [6]	EC0.01 (relative to paclitaxel) [8]
CC(=O)O[C@H]1C(=O)[C@@]2(C)[C@H]([C@H](OC(=O)c3cccc([N+](=O)[O-])c3)[C@]3(O)C[C@H](OC(=O)[C@H](O)[C@@H](NC(=O)c4ccccc4)c4ccccc4)C(C)=C1C3(C)C)[C@]1(OC(C)=O)CO[C@@H]1C[C@@H]2O	> 1.7 relative to paclitaxel	1.6 relative to paclitaxel	0.76	1.3 relative to paclitaxel	0.69	0.88 relative to paclitaxel	1 relative to paclitaxel	–
CC(=O)O[C@H]1C(=O)[C@@]2(C)[C@H]([C@H](OC(=O)c3cccc(I)c3)[C@]3(O)C[C@H](OC(=O)[C@H](O)[C@@H](NC(=O)c4ccccc4)c4ccccc4)C(C)=C1C3(C)C)[C@]1(OC(C)=O)CO[C@@H]1C[C@@H]2O	> 1.7 relative to paclitaxel	3.1 relative to paclitaxel	0.35	1.6 relative to paclitaxel	0.79	0.85 relative to paclitaxel	2.3 relative to paclitaxel	–
